Source: ChEMBL document CHEMBL1121389, “Mono- and diaryl-2-quinuclidinylcarbinols with local anesthetic and antiarrhythmic activity” (1980)

Tests used:
[1] = tested on: Canis familiaris; assay: Heart rate of the dog was measured after drug administration to dogs; format: functional, Canis lupus familiaris
Procedure, shortened: (§1)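 Dogs anesthetized with pentobarbital 35 mg/kg. Ouabain given iv at 40 μg/kg, then 20 μg/kg 30 min later, then 10 μg/kg every 15 min until ventricular tachycardia persisted. About 20 min after the last ouabain dose, compound given iv over 3 min, starting at 5 mg/kg. Further 5 or 10 mg/kg doses given at 15-min intervals, up to 15 or 20 mg/kg, until sinus rhythm returned. Dogs observed 2 h.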

[2] = tested on: Canis familiaris; assay: Heart rate of the dog was measured after ouabain administration to dogs; format: functional, Canis lupus familiaris; procedure, shortened: as §1
[3] = species: Canis familiaris; assay: Duration of the reversal of ouabain induced arrhythmia was measured; format: functional, Canis lupus familiaris; procedure, shortened: as §1
[4] = species: Canis familiaris; assay: Concentration of ouabain required to induce arrhythmia in dogs; format: functional, Canis lupus familiaris; procedure, shortened: as §1
[5] = species: Canis familiaris; assay: Concentration required to reverse ouabain induced arrhythmia in dogs; format: functional, Canis lupus familiaris; procedure, shortened: as §1
[6] = species: Canis familiaris; assay: Number of dogs reverted ouabain induced arrhythmia; format: functional, Canis lupus familiaris; procedure, shortened: as §1
[7] = species: Canis familiaris; assay: Number of dogs used ouabain induced arrhythmia; format: functional, Canis lupus familiaris; procedure, shortened: as §1
[8] = tested on: Cavia porcellus; assay: Local anesthetic activity using modification of the guinea pig intracutaneous wheal method.; format: functional
Procedure, shortened: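 Guinea pigs, four per test. Each animal received four intracutaneous injections: propranolol standard at 0.6 and 0.2%, test high dose 0.6-2% and low dose 0.2-0.67%. Wheals marked. Skin pricked with a 23-gauge needle six times inside and six times outside the wheal every 5 min up to 30 min. Activity expressed relative to propranolol with 95% confidence limits.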

[9] = species: Canis familiaris; assay: Number of dogs reverted in ouabain induced arrhythmia; format: functional, Canis lupus familiaris; procedure, shortened: as §1
[10] = species: Canis familiaris; assay: Number of dogs used in ouabain induced arrhythmia; format: functional, Canis lupus familiaris; procedure, shortened: as §1

Row | SMILES | Heart rate [1] [min⁻¹] | Heart rate [2] [min⁻¹] | Duration of reversal [3] [min] | Ouabain [4] [µg/kg] | Dose [5] [mg/kg] | No. of dogs reverted [6] | No. of dogs used [7] | Activity [8] | No. of dogs reverted [9] | No. of dogs used [10]
1 | C=C[C@H]1CN2CC[C@H]1C[C@@H]2[C@@H](O)c1ccnc2ccc(OC)cc12 [QUINIDINE] | 170 | 211 | 31 | 59 | 9 | 10 | 13 | 1.15 | – | –
2 | Cc1ccc([C@@H](O)[C@@H]2CC3CCN2CC3)cc1 (relative stereo) | – | – | – | – | – | – | – | 0.23 | – | –
3 | COc1ccc(Br)cc1C(O)(c1cc(Br)ccc1OC)C1CC2CCN1CC2 (stereo not drawn) | 162 | 210 | >120 | 70 | 10 | 1 | 1 | 0.92 | – | –
4 | Cn1ccnc1[C@@H](O)[C@@H]1CC2CCN1CC2 (relative stereo) | – | – | – | – | – | – | – | 0.61 | – | –
5 | O[C@H](c1ccco1)[C@@H]1CC2CCN1CC2 (relative stereo) | – | – | – | – | – | – | – | 0.09 | – | –
6 | OC(c1ccco1)(c1ccco1)C1CC2CCN1CC2 (stereo not drawn) | 180 | 240 | >120 | 70 | 15 | 1 | 1 | 0.27 | – | –
7 | CCN(CC)CC(=O)Nc1c(C)cccc1C [LIDOCAINE] | 169 | 223 | 51 | 74 | 5 | 5 | 5 | 0.66 | – | –
8 | CC(C)NCC(O)COc1cccc2ccccc12 (stereo not drawn) [PROPRANOLOL] | 138 | 211 | 80 | 72 | 5 | 5 | 5 | – | – | –
9 | OC(c1ccccc1)(c1nccs1)C1CC2CCN1CC2 (stereo not drawn) | 150 | 207 | >120 | 75 | 6.4 | 1 | 2 | 0.25 | – | –
10 | O[C@@H](c1ccccc1)[C@@H]1CC2CCN1CC2 (relative stereo) | – | – | – | – | – | – | – | 0.18 | – | –
11 | O[C@H](c1ccncc1)[C@@H]1CC2CCN1CC2 (relative stereo) | – | – | – | – | – | – | – | 0.08 | – | –
12 | O[C@H](c1nccs1)[C@@H]1CC2CCN1CC2 (single isomer, unassigned) | – | – | – | – | – | – | – | 0.8 | – | –
13 | Cc1ccc(C(O)(c2ccc(C)cc2)C2CC3CCN2CC3)cc1 (stereo in doubt; 21) | 134 | 220 | 85 | 83 | 11.7 | 3 | 3 | 0.86 | – | –
14 | O[C@H](C1=C2C=CC=CC(=CC=C1)C2)[C@@H]1CC2CCN1CC2 (relative stereo) | 156 | 216 | >120 | 70 | 15 | – | – | 0.99 | 1 | 1
15 | O[C@H](c1ccccc1)[C@@H]1CC2CCN1CC2 (relative stereo) | – | – | – | – | – | – | – | 0.25 | – | –
16 | O[C@H](c1ccc(Cl)cc1)[C@@H]1CC2CCN1CC2 (relative stereo) | 160 | 222 | 0 | 70 | 15 | 0 | 1 | 0.43 | – | –
17 | COc1ccc(C(O)(c2ccc(OC)cc2)C2CC3CCN2CC3)cc1 (stereo not drawn) | 168 | 240 | 14 | 60 | 5 | 1 | 1 | 0.54 | – | –
18 | OC(c1ccccc1)(c1ccccc1)C1CC2CCN1CC2 (stereo not drawn) | 186 | 228 | >120 | 70 | 5 | 2 | 2 | 0.85 | – | –
19 | COc1ccc([C@](O)(c2cc(Br)ccc2OC)C2CC3CCN2CC3)cc1 (stereo partly drawn) | 160 | 180 | 0 | 100 | 15 | 0 | 1 | 1.2 | – | –
20 | CC(C)(C)[C@@H](O)[C@@H]1CC2CCN1CC2 (relative stereo) | – | – | – | – | – | – | – | 0.13 | – | –
